# Assay outcomes (PubChem)
# Sampled rows, rich in hits. Any-hit rate of the full collection: about 1.5%.
# Arrestin-AP2 inh: human beta-arrestin and AP2 interaction inhibition | FITC-arrestin peptide / GST-AP2 beads, flow cytometry; AP2 beta2 appendage carries R879A mutation | inhibition, % at 10 µM | actives 0.31% (n = 340,000);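 active = inhibition above a set limit, near 3 SD of compounds lacking own fluorescence, cut at about 54% in these data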;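 note: plate controls were DMSO wells for no effect and 5 µM unlabelled arrestin peptide for full effect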
#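 Assay system: GST-AP2 R879A bound to glutathione beads, E. coli-expressed; Medium: PBS with 0.05% Tween 20 and 0.1% BSA; Also added: fluorescein-tagged arrestin peptide at 50 nM final; Timing: 12 min plus 1 h, RT; Measured by: flow cytometry, FL1 (488/535 nm); Evaluation: percent drop in bead-associated FITC signal.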
# Pemphigus Ab inh: blocks pemphigus antibody binding to human desmoglein-3. DSG3-coupled beads, scFv-anti-DSG3-GFP binding, flow cytometry; hits give low values. AID 588358. binding (percent of control), % at 10 µM. actives 0.48% (n = 310,000);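 active = binding more than 3 SD below its plate's average and above zero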;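 note: hits lower antibody fragment binding to DSG3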
# HDAC3 inh: human HDAC3 inhibition; recombinant HDAC3, fluorogenic peptide/trypsin coupled, fluorescence; AID 2718; inhibition, % at 8.3 µM; O15379; actives 0.15% (n = 320,000); in the data active = inhibition above about 26%, passing the limit was not always enough
# T cell modulator: T cell immune modulation candidate; 2C CD8+ T cell-vesicle binding, flow cytometry; hits give low values; response (vesicle binding), % at 7 µM; actives 0.068% (n = 330,000); AID 2052;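 active = response, share of CD8 T cells binding vesicles, and their 90th percentile fluorescence all below set limits, cut at about 80% in these data, passing the limit was not always enough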;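 note: values below 100% mean blocked vesicle binding to the CD8+ T cells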
#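 Material: murine 2C transgenic CD8+ T lymphocytes / Also added: QL9-peptide-loaded Drosophila micro-vesicles bearing Ld, ICAM-1 and B7-1 / Schedule: binding step 1.5 h, 37 °C, antibody labelling 20 min, ice / Signal: flow cytometry, PE anti-B7-1 (FL2) versus Alexa647 anti-CD8 (FL8), PFA-fixed / Evaluation: percent CD8+ FL2 mean versus row control / Benchmarks: naked versus QL9-loaded vesicles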
# LANA-H2A inh: blocks KSHV LANA binding to histone H2A/H2B | Q9QR71 | cell-free LANA-H2A/H2B peptide, fluorescence polarization | inhibition, % (test concentration not listed) | actives 0.6% (n = 320,000) | AID 2629; in the data active = inhibition mostly above about 10%, no sharp cut-off; inactive = mostly below about 6.7%
# Numbers without * were called inactive; i = inactive; ? = inconclusive; . = not tested or not shown; + = active, no number.
SMILES,Arrestin-AP2 inh,Pemphigus Ab inh,HDAC3 inh,T cell modulator,LANA-H2A inh
CC(C)n1nnnc1SCC(=O)N(C)C1CCS(=O)(=O)C1 (stereo not drawn),-5,.,-5,402,1
Cc1cc2cc(CNC(=O)CCC(=O)O)ccc2n1C,9,99,3,476,0
O=c1cc(Cn2ccnc2)c2cc(O)ccc2o1,11,97,0,246,-1
O=C(Nc1ccnn1C1CCN(C2CCCC2)CC1)c1ccccc1,-4,109,1,185,8
CC1C2CC(C(CN(C)C)/C2=N/O)C1(C)C (stereo not drawn),6,96,2,402,66*
CCCOc1ccc(OCCSc2nnc(N)s2)cc1,-3,101,-4,483,0
CCOC(=O)COc1ccc(Br)cc1C1NC(=O)NC(C)=C1C(=O)NCc1ccccc1 (stereo not drawn),-13,104,-6,366,67*
Nc1ccc(SCC(=O)Nc2cccc([N+](=O)[O-])c2)cc1,26,.,5,.,71*
Cc1ccc(S(=O)(=O)CCC(=O)Nc2nnc(-c3cccs3)o2)cc1,30,98,0,374,0
CCOc1ccc(/C=N/NC(=O)c2nnn(-c3nonc3N)c2COc2ccc(F)cc2)cc1,37,.,-54,541,2
O=CNC1c2ccccc2CCc2ccccc21,35,124,.,.,.
Cc1ccc(NC(=O)CN2C(=O)NC3(CCCCC3C)C2=O)cc1S(=O)(=O)N1CCOCC1 (stereo not drawn),.,105,.,.,.
COc1ccc(NC2CCCN(C(=O)c3c(C)noc3C)C2)cc1 (stereo not drawn),23,109,10,281,3
COc1ccc(-c2oc3cc(OC(C)=O)cc(OC(C)=O)c3c(=O)c2OC)cc1,-1,115,.,.,.
Cc1ccc(C)c(N2CCN(C(=O)c3ccc4nc(-c5ccco5)c(-c5ccco5)nc4c3)CC2)c1,23,69*,13,386,4
CC(C)N(CCNC(=O)c1nn(Cc2ccccc2)c(=O)c2ccccc12)C(C)C,14,.,0,0.0*,7
Cc1ccc(C)c(OCCC(=O)OCC(=O)N2c3ccccc3NC(=O)C2(C)C)c1,-9,97,6,293,12*
CC(=O)Nc1cccc(NC(=O)CSc2ccc(C(F)(F)F)cc2[N+](=O)[O-])c1,-4,84*,-1,i,-6
Cc1ccc(Cl)c(NC(=O)COC(=O)c2nn(C)c(=O)c3ccccc23)c1Cl,2,.,9,499,-5
CCC(=O)N/N=C/c1ccc(-c2ccc([N+](=O)[O-])cc2)o1,32,102,5,606,4
COc1ccccc1NC(=O)COC(=O)/C=C/c1ccc2c(c1)OCO2,30,96,-3,123,14*
Cc1cc(SCC(=O)N2c3ccccc3NC(=O)CC2C)nc2ccccc12 (stereo not drawn),.,102,.,.,.
COC(=O)c1c(=O)n(O)c2ccc(OC)cc2[n+]1[O-],7,106,2,272,55*
COC(=O)c1ccc(CNC(=O)COC(=O)/C=C/c2cc(OC)c(OC)c(OC)c2)cc1,-5,61*,-2,263,4
O=C(C=Cc1ccccc1)c1c[nH]c2ccccc2c1=O,-2,83,.,.,.
SMILES,Arrestin-AP2 inh,Pemphigus Ab inh,HDAC3 inh,T cell modulator,LANA-H2A inh
Cc1cc(C)cc(OCCNC(=O)c2cc(S(=O)(=O)N3CCOCC3)ccc2F)c1,3,58*,0,254,1
O=C(Oc1ccc(=O)n(-c2ccccc2)n1)c1ccccc1,6,.,81*,201,-2
O=C(COc1cc2oc(=O)cc(-c3ccccc3)c2cc1Cl)NCCN1CCOCC1,-4,97,0,383,-7
O=C(COC(=O)Cc1c[nH]c2ccccc12)Nc1cccc2ccccc12,0,94,1,304,14*
N#Cc1cccnc1N1CCN(C(=O)c2cccs2)CC1,-5,90,-5,174,1
CC(C)(C)C1(C)OC(=O)C(=Cc2ccc(OCC(=O)Nc3ccccc3)cc2)C(=O)O1 (stereo not drawn),5,104,-2,138,25*
Cc1ccc(C(=O)Oc2oc(-c3ccco3)nc2C=Nc2ccc(Cl)cc2)cc1,23,102,?,132,0
COc1cc(C(=O)NCC(=O)N/N=C/c2cccnc2)cc(OC)c1OC,-3,92,2,433,3
Cn1c(=O)c2c(SCC(=O)N3CCOCC3)nc(-c3ccccc3F)nc2n(C)c1=O,-4,.,2,843,-2
Cc1ccc(-c2nc(Nc3ccccc3)n[nH]2)cc1,13,37*,-12,332,-3
O=C(c1cccs1)n1nc(-c2ccco2)nc1SCc1ccccc1,.,.,65*,524,1
COc1cccc(NC(=O)CCN2C(=O)c3ccccc3Sc3ncccc32)c1,3,107,-2,586,-3
O=C(c1ccco1)N1N=C(c2ccco2)CC1c1ccc(Cl)cc1Cl (stereo not drawn),4,105,0,301,+
NNC(=O)c1ccc(CN2C(=O)c3cccc4cccc2c34)cc1,9,100,18,896,0
Cc1ccc2nc(NC(=O)c3ccc4ncsc4c3)sc2c1,4,-6.3*,-2,454,-3
CCOc1ccc(S(=O)(=O)NCC2(N3CCCCC3)CCCCC2)cc1,-4,101,.,.,.
Cc1c(-n2c(SCC(=O)NC(C)C)nc3ccccc3c2=O)c(=O)n(-c2ccccc2)n1C,21,112,6,236,5
CC(C)(C=O)C1=CC(=O)c2ccccc2C1=O,40,83,3,788,+
Cc1cccc(C)c1NC(=O)CN(C)C(=O)Cn1c(=O)cnc2ccccc21,2,99,-1,192,6
CCCCNC(=O)c1cc2c(-c3ccc(Cl)cc3)nn(C)c2s1,6,101,-3,470,5
Cc1ccc2c(c1)-n1c(nc3cc(Cl)ccc3c1=O)C(Cc1ccccc1)NC2=O (stereo not drawn),.,.,2,239,2
CCCCOC(=O)CSc1nc(N)c(C#N)c(-c2ccc(OC)cc2)c1C#N,-8,-28*,-1,229,-1
O=C(O)c1cccc(Cn2cc(Cl)cn2)c1,21,98,-5,301,-2
COc1ccc(C2/C=C\CC(NC(=O)OCC3c4ccccc4-c4ccccc43)CC(=O)N2Cc2ccccc2F)cc1 (stereo not drawn),47,83*,.,.,.
NC(=O)NC(CC(=O)NCCc1ccccn1)c1ccccc1Cl (stereo not drawn),-60,115,1,450,15*
